Measurements: ChEMBL document CHEMBL1148940, “New luffariellolide derivatives from the Indonesian sponge Acanthodendrilla sp” (2004)
In brackets after ≈: the same amount, converted by molar mass. Activity calls are given as the source filed them.

Columns and labels:
Candida albicans [1] = assay: Antimicrobial activity against Candida albicans at 10 ug/disk after 24 hrs; format: functional; settings: read-out: IZ
Outline: (§1)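 Agar plate disk diffusion: disks impregnated with sample (5 or 10 µg per disk) placed on agar plates pre-inoculated with the test organism; solvent controls run against each organism. Plates incubated at 37 °C for 24 h, then clear inhibition zones around the disk measured in mm; sample scored active when zone exceeded 7 mm.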

Staphylococcus aureus [2] = assay: Antimicrobial activity against Staphylococcus aureus ATCC 25923 at 5 ug/disk after 24 hrs; format: functional
Outline: (§2)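 Agar plate disk diffusion: disks impregnated with test sample (5 or 10 µg per disk) placed on agar plates previously inoculated with the organism, with solvent controls. Plates incubated 24 h at 37 °C. Read-out is the diameter (mm) of the clear inhibition zone around the disk. A sample is scored active when the zone exceeds 7 mm.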

Escherichia coli [3] = assay: Antimicrobial activity against Escherichia coli DSM 10290 at 5 ug/disk after 24 hrs; format: functional; outline: as §2
Candida albicans [4] = assay: Antimicrobial activity against Candida albicans at 5 ug/disk after 24 hrs; format: functional; outline: as §1
Staphylococcus aureus [5] = assay: Antimicrobial activity against Staphylococcus aureus ATCC 25923 at 10 ug/disk after 24 hrs; settings: for zone of inhibition at 10 µg/disc: ATCC 25923, 24 h, read-out: IZ
PC-12 = assay: Cytotoxicity against rat PC12 cells by MTT assay; format: functional, cell-based
HeLa = assay: Cytotoxicity against human HeLa cells by MTT assay; format: functional, cell-based
L5178Y = assay: Cytotoxicity against mouse L5178Y cells by MTT assay; format: functional; settings: read-out: ED50 (the source's name)
Cladosporium herbarum [6] = assay: Antimicrobial activity against Cladosporium herbarum DSM 63422 at 10 ug/disk after 24 hrs; format: functional; settings: for zone of inhibition at 10 µg/disc: DSM 63422, 24 h, read-out: IZ; outline: as §1
Cladosporium herbarum [7] = assay: Antimicrobial activity against Cladosporium herbarum DSM 63422 at 5 ug/disk after 24 hrs; format: functional, organism-based; outline: as §1
Bacillus subtilis [8] = assay: Antimicrobial activity against Bacillus subtilis DSM 2109 at 5 ug/disk after 24 hrs; format: functional; settings: for zone of inhibition at 5 µg/disc: DSM 2109, 24 h, read-out: IZ; outline: as §1
Escherichia coli [9] = assay: Antimicrobial activity against Escherichia coli DSM 10290 at 10 ug/disk after 24 hrs; format: functional; settings: for zone of inhibition at 10 µg/disc: DSM 10290, 24 h, read-out: IZ; outline: as §1
Bacillus subtilis [10] = assay: Antimicrobial activity against Bacillus subtilis DSM 2109 at 10 ug/disk after 24 hrs; format: functional; settings: DSM 2109, 24 h, read-out: IZ; outline: as §1
Cladosporium herbarum [11] = assay: Antimicrobial activity against Cladosporium herbarum DSM 63422 by serial dilution assay; format: functional

Molecule: COC1OC(=O)C=C1CC/C=C(\C)CC/C=C(\C)CCC1=C(C)CCCC1(C)C (stereo not given)
- zone of inhibition at 10 µg/disc (Candida albicans [1]): 9 mm
- Activity (Staphylococcus aureus [2]): inactive
- Activity (Escherichia coli [3]): inactive
- zone of inhibition at 5 µg/disc (Candida albicans [4]; read-out: IZ): 9 mm
- zone of inhibition at 10 µg/disc (Staphylococcus aureus [5]): 10 mm
- Activity (PC-12): inactive
- Activity (HeLa): inactive
- EC50 (L5178Y): 0.7 mg/L (≈ 1.75 µM)
- zone of inhibition at 10 µg/disc (Cladosporium herbarum [6]): 15 mm
- Activity (Cladosporium herbarum [7]): inactive
- zone of inhibition at 5 µg/disc (Bacillus subtilis [8]): 7 mm
- Activity (Escherichia coli [9]): inactive
- zone of inhibition at 10 µg/disc (Bacillus subtilis [10]): 9 mm

Molecule: CCOC1OC(=O)C=C1CC/C=C(\C)CC/C=C(\C)CCC1=C(C)CCCC1(C)C (stereo not given)
- zone of inhibition at 10 µg/disc (Candida albicans [1]): 9 mm
- Activity (Staphylococcus aureus [2]): inactive
- Activity (Escherichia coli [3]): inactive
- Activity (Candida albicans [4]): inactive
- Activity (Staphylococcus aureus [5]): inactive
- Activity (PC-12): inactive
- Activity (HeLa): inactive
- EC50 (L5178Y): > 100 mg/L
- Activity (Cladosporium herbarum [6]): inactive
- Activity (Cladosporium herbarum [7]): inactive
- Activity (Bacillus subtilis [8]): inactive
- zone of inhibition at 10 µg/disc (Escherichia coli [9]): 12 mm
- zone of inhibition at 10 µg/disc (Bacillus subtilis [10]): 7 mm

Molecule: CC1=C(CC/C(C)=C/CC/C(C)=C/CCC2=CC(=O)OC2O)C(C)(C)CCC1=O (stereo not given) [ACANTHOLIDE B]
- zone of inhibition at 10 µg/disc (Candida albicans [1]): 10 mm
- Activity (Staphylococcus aureus [2]): inactive
- Activity (Escherichia coli [3]): inactive
- Activity (Candida albicans [4]): inactive
- zone of inhibition at 10 µg/disc (Staphylococcus aureus [5]): 10 mm
- Activity (PC-12): inactive
- Activity (HeLa): inactive
- EC50 (L5178Y): > 10 mg/L
- zone of inhibition at 10 µg/disc (Cladosporium herbarum [6]): 10 mm
- Activity (Cladosporium herbarum [7]): inactive
- Activity (Bacillus subtilis [8]): inactive
- zone of inhibition at 10 µg/disc (Escherichia coli [9]): 9 mm
- zone of inhibition at 10 µg/disc (Bacillus subtilis [10]): 12 mm

Molecule: CC(=O)[C@]1(CC/C(C)=C/CC/C(C)=C/CCC2=CC(=O)OC2O)[C@@H](O)CCC1(C)C (stereo not given in full) [ACANTHOLIDE D]
- Activity (PC-12): inactive
- Activity (HeLa): inactive
- EC50 (L5178Y): > 10 mg/L

Molecule: CC(=O)[C@]1(CC/C(C)=C/CC/C(C)=C/CCC2=CC(=O)OC2O)[C@H](O)CCC1(C)C (stereo not given in full) [ACANTHOLIDE E]
- Activity (PC-12): inactive
- Activity (HeLa): inactive
- EC50 (L5178Y): 7 mg/L (≈ 16.7 µM)

Molecule: CC1=C(CC/C(C)=C/CC/C(C)=C/CCC2=CC(=O)OC2O)C(C)(C)CCC1 (stereo not given) [LUFFARIELLOLIDE]
- zone of inhibition at 10 µg/disc (Candida albicans [1]): 10 mm
- zone of inhibition at 5 µg/disc (Staphylococcus aureus [2]; ATCC 25923, 24 h, read-out: IZ): 7 mm
- zone of inhibition at 5 µg/disc (Escherichia coli [3]; DSM 10290, 24 h, read-out: IZ): 7 mm
- Activity (Candida albicans [4]): inactive
- zone of inhibition at 10 µg/disc (Staphylococcus aureus [5]): 11 mm
- Activity (PC-12): inactive
- Activity (HeLa): inactive
- EC50 (L5178Y): 3.3 mg/L (≈ 8.54 µM)
- MIC (Cladosporium herbarum [11]): 10.4 mg/L (≈ 26.9 µM)
- zone of inhibition at 10 µg/disc (Cladosporium herbarum [6]): 20 mm
- Activity (Cladosporium herbarum [7]): inactive
- zone of inhibition at 5 µg/disc (Bacillus subtilis [8]): 7 mm
- zone of inhibition at 10 µg/disc (Escherichia coli [9]): 10 mm
- zone of inhibition at 10 µg/disc (Bacillus subtilis [10]): 12 mm

Molecule: NYSTATIN
- MIC (Cladosporium herbarum [11]): 1.06 mg/L
